Measurements from ChEMBL document CHEMBL1138372, “Design, synthesis, and biological evaluation of new (2E,6E)-10-(dimethylamino)-3,7-dimethyl-2,6-decadien-1-ol ethers as inhibitors of human and Trypanosoma cruzi oxidosqualene cyclase” (Bioorg Med Chem Lett, 2007).
Calls of active or inactive are those of the source. The calls are words filed in the database; no cut-off is given here.

Columns and labels:
[1] = tested on: NIH3T3; experiment: Inhibition of sterol biosynthesis in Swiss Albino mouse 3T3 cells assessed as incorporation of [2-14C]acetate in cholesterol at 1 uM; format: functional; design: scale not given: the % may be the effect or the level left
In short: (§1)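 3T3 fibroblasts (7×10^4 cells) were grown 24 h in DMEM with 10% lipid-depleted serum, then preincubated 3 h with inhibitor. [2-14C]acetate (1 uCi/well) was added for a further 3 h. Cells were lysed in 0.1 N NaOH and saponified in methanolic KOH (1 h, 80 °C). Nonsaponifiable lipids were extracted and separated by TLC against sterol standards. Label is given as % of total radioactivity in sterols, mean ± SD of two experiments in duplicate.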

[2] = tested on: NIH3T3; experiment: Inhibition of sterol biosynthesis in Swiss Albino mouse 3T3 cells assessed as incorporation of [2-14C]acetate in lanosterol at 1 uM; format: functional; design: scale not given: the % may be the effect or the level left; in short: as §1
[3] = tested on: NIH3T3; experiment: Inhibition of sterol biosynthesis in Swiss Albino mouse 3T3 cells assessed as incorporation of [2-14C]acetate in […]-dioxidosqualene at 1 uM; format: functional; design: scale not given: the % may be the effect or the level left; in short: as §1
[4] = tested on: NIH3T3; experiment: Inhibition of sterol biosynthesis in Swiss Albino mouse 3T3 cells assessed as incorporation of [2-14C]acetate in 2,3-oxidosqualene at 1 uM; format: functional; design: scale not given: the % may be the effect or the level left; in short: as §1
[5] = tested on: NIH3T3; experiment: Inhibition of sterol biosynthesis in Swiss Albino mouse 3T3 cells assessed as incorporation of [2-14C]acetate in squalene at 1 uM; format: functional; design: scale not given: the % may be the effect or the level left; in short: as §1
[6] = tested on: NIH3T3; experiment: Inhibition of sterol biosynthesis in Swiss Albino mouse 3T3 cells assessed as decrease in incorporation of [2-14C]acetate in cholesterol at 50 uM; format: functional; design: scale not given: the % may be the effect or the level left; in short: as §1
[7] = tested on: Trypanosoma cruzi; experiment: Inhibition of Trypanosoma cruzi oxidosqualene cyclase at 10 uM
[8] = biological target: T1, Lanosterol synthase (Pneumocystis carinii) (UniProt Q96WJ0); experiment: Inhibition of Pneumocystis carinii oxidosqualene cyclase at 10 uM
T1 sequence (whole entry): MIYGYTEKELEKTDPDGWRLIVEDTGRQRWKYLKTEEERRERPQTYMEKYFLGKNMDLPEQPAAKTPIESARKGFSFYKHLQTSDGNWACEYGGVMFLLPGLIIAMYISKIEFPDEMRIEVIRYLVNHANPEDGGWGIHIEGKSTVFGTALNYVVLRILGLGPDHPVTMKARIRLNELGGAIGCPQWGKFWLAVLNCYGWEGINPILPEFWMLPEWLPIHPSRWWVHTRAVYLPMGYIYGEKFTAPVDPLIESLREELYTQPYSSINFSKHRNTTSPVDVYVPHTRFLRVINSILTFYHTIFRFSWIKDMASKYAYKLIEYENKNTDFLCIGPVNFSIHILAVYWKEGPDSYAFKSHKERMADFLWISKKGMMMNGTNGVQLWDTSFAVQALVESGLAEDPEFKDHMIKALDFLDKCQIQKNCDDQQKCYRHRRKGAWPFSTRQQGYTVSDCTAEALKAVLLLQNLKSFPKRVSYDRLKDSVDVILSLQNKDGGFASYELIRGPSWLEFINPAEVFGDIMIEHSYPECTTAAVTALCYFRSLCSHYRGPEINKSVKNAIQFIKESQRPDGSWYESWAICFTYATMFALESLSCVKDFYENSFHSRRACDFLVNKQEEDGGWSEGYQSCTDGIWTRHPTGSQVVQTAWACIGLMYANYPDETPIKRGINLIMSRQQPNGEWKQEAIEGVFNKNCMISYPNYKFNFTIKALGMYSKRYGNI

[9] = biological target: T2, Lanosterol synthase ERG7 (Saccharomyces cerevisiae S288c) (UniProt P38604); experiment: Inhibition of Saccharomyces cerevisiae oxidosqualene cyclase at 10 uM
T2 sequence (whole entry): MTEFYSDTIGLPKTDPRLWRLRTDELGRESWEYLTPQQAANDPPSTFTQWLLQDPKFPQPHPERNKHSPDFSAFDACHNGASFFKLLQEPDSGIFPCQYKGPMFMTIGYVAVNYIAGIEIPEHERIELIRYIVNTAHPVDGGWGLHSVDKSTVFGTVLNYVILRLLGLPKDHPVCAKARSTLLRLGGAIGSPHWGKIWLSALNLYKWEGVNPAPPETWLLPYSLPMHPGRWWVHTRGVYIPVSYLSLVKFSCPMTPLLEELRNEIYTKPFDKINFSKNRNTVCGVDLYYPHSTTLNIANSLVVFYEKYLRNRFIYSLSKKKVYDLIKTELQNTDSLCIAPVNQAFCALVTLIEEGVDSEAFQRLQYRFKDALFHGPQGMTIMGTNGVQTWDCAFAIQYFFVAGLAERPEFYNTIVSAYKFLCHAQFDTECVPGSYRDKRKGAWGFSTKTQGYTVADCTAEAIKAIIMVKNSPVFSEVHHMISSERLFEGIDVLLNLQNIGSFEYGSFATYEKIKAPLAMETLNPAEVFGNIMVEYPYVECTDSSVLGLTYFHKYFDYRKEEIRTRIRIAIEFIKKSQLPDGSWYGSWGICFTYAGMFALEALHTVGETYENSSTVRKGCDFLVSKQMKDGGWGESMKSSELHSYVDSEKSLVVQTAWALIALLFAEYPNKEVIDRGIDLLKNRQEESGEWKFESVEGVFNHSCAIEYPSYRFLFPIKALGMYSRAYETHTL

[10] = biological target: T3, Lanosterol synthase (Homo sapiens) (UniProt P48449); experiment: Inhibition of human oxidosqualene cyclase expressed in Pichia pastoris cells at 10 uM
T3 sequence (whole entry): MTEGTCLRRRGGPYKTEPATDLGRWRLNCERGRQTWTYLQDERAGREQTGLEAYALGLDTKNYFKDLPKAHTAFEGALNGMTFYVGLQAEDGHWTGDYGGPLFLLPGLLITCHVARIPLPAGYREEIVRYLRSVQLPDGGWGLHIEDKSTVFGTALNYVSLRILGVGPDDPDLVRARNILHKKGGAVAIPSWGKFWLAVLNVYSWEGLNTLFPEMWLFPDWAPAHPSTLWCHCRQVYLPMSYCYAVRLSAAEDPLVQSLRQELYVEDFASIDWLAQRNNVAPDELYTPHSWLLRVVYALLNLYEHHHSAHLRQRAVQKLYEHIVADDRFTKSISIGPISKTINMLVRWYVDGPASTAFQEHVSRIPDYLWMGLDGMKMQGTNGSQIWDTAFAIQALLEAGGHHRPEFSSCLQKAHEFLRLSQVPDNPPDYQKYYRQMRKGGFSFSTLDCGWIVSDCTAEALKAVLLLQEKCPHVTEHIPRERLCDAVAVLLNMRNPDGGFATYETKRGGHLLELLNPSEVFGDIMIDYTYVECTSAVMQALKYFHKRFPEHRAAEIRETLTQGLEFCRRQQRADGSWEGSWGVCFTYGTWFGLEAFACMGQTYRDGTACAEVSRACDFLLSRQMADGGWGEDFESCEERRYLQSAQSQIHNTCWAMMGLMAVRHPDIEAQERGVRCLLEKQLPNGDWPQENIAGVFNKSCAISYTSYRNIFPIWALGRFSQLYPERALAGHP

[11] = Inhibition of Trypanosoma cruzi oxidosqualene cyclase
[12] = biological target: T4, Lanosterol synthase (Pneumocystis carinii, UniProt Q96WJ0); experiment: Inhibition of Pneumocystis carinii oxidosqualene cyclase
T4 sequence (Q96WJ0 whole entry): T1 sequence (whole entry)

[13] = biological target: T5, Lanosterol synthase ERG7 (Saccharomyces cerevisiae S288c, UniProt P38604); experiment: Inhibition of Saccharomyces cerevisiae oxidosqualene cyclase
T5 sequence (P38604 whole entry): T2 sequence (whole entry)

[14] = biological target: T6, Lanosterol synthase (Homo sapiens, UniProt P48449); experiment: Inhibition of human oxidosqualene cyclase expressed in Pichia pastoris cells
T6 sequence (P48449 whole entry): T3 sequence (whole entry)

Row | Compound | inhibition [7] | inhibition [8] | Activity [9] | inhibition [10] | IC50 [11] | IC50 [12] | IC50 [13] | IC50 [14] | inhibition [9] | Activity [1] | Activity [2] | Activity [3] | Activity [4] | Activity [5] | Activity [6]
1 | C/C(=C\CO)CC/C=C(\C)CCCN(C)C | < 20% | < 20% | inactive | < 20% |  |  |  |  |  | 88.2% | 2.5% | 1.3% | 3.9% | 4.1% | 30%
2 | C/C(=C\COCCCc1ccccc1)CC/C=C(\C)CCCN(C)C |  |  |  |  | 470 nM | 330 nM | 450 nM | 1100 nM |  | 31.3% | 5.5% | 30.4% | 27.9% | 5.5% | 
3 | CCCCCCOC/C=C(\C)CC/C=C(\C)CCCN(C)C |  |  |  |  | 2700 nM | 360 nM | 1780 nM | 850 nM |  | 35.5% | 7.9% | 22.3% | 29.6% | 4.6% | 
4 | C/C(=C\COCCCc1ccccc1)CC/C=C(\C)CCC(=O)N(C)C | < 20% | < 20% |  | < 20% |  |  |  |  |  | 84.6% | 3.2% | 2.8% | 4.6% | 4.8% | >50%

Second part, led by results:

Row | inhibition [7] | inhibition [8] | Activity [9] | inhibition [10] | IC50 [11] | IC50 [12] | IC50 [13] | IC50 [14] | inhibition [9] | Compound | Activity [1] | Activity [2] | Activity [3] | Activity [4] | Activity [5] | Activity [6]
5 |  |  |  |  | 7400 nM | 1700 nM |  | 4500 nM | < 20% | C/C(=C\COCCCc1ccc(-c2ccccc2)cc1)CC/C=C(\C)CCCN(C)C | 53.2% | 6.4% | 18% | 17.5% | 4.9% | 
6 | < 20% |  | inactive | < 20% |  | 10000 nM |  |  |  | C/C(=C\COCCCc1cccc2ccccc12)CC/C=C(\C)CCCN(C)C | 72.7% | 5% | 3.2% | 12.5% | 6.6% | 30%
